This note sets out measurements from publication PMC4229952 (Molecular cancer therapeutics, 2014).

Ends that are not written are not given here. Peptide text beside a SMILES is read from it. * marks the point of attachment. Palmitoyl = CCCCCCCCCCCCCCCC(=O)*; Myristoyl = CCCCCCCCCCCCCC(=O)*

The target in one experiment is T1, recombinant GIPC PDZ (Homo sapiens, UniProt O14908).
T1 sequence (O14908 133-213 limits assumed): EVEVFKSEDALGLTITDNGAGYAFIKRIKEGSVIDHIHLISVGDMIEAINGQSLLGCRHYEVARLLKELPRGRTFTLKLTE
As to the kind of experiment: Surface plasmon resonance binding to recombinant GIPC PDZ. Put shortly: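 Recombinant GIPC PDZ was amine-coupled to a CM5 chip with NHS/EDC at pH 5.5, the optimum found by pH scouting. Lipidated peptide analyte was diluted in HBS-EP from 10×Kd to 0.1×Kd. Runs used the instrument's kinetic/affinity workflow, and Kd was derived from sensorgram analysis.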

A further experiment has as its system ASPC-1 cells. As to the kind of experiment: Thymidine incorporation. The experiment is classed as cell-based, human. Conditions: for anti-proliferative activity, screening of lipidated peptides: ASPC-1 cells, [3H] thymidine incorporation, Figure 3A. Put shortly: (§1)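 About 2×10⁴ cells per well in 24-well plates were cultured with peptides, including a palmitoylated scrambled-sequence control, for the indicated time. Media were RPMI-1640 with 10% FBS for ASPC-1 and DMEM with 10% FBS for MiaPaca-2. [³H]thymidine was then added for 4 h. Cells were washed in ice-cold PBS, fixed in chilled methanol and lysed in 0.1 N NaOH, and TCA-precipitable radioactivity was counted. Error bars are SD; t-test.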

The test system of another experiment is Smad-1/5 phosphorylation. As to the kind of experiment: Western blot of Smad phosphorylation and expression. The experiment is classed as cell-based, human. The settings on record: Figure 5B. The method in brief: (§2)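 Whole-cell lysates were made in NP-40 buffer with protease and phosphatase inhibitors and cleared at 12,000 rpm for 10 min at 4 °C. Proteins were separated by SDS-PAGE, transferred to PVDF, immunoblotted and detected by chemiluminescence. Cells were harvested at 70–80% confluence.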

The subject of experiment [1] is subcutaneous ASPC-1 tumor. As to the kind of experiment: Subcutaneous ASPC-1 tumor model, intratumoral peptide injection. The experiment is classed as in vivo, SCID mice. The settings on record: subcutaneous ASPC-1 model, compared to AP1063, Supplementary Figure S2. Put shortly:
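Male SCID mice aged 6–8 weeks received 5×10⁶ ASPC-1 cells in 100 μl PBS subcutaneously in the right flank. After 9 days they were randomized (n=7 per group) to daily intratumoral peptide at 500 μg/mouse/day in PBS containing 80% DMSO for 3 weeks; comparator was a scrambled palmitoylated peptide. Tumors were fixed in 10% neutral buffered formalin for 24 h, paraffin-embedded and immunostained (DAB, hematoxylin counterstain). t-test.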

For experiment [2], the system named is Id-1, E-cadherin expression. As to the kind of experiment: Western blot of differentiation markers. In kind it is cell-based, human. The settings on record: Figure 6B. The method in brief: as §2
For experiment [3], the system named is Endoglin-GIPC interaction. As to the kind of experiment: Immunoprecipitation of endoglin-GIPC interaction. The settings on record: ASPC-1 and MiaPaca-2 cell lines, Figure 3B. The experiment is classed as cell-based, human.
A further experiment concerns MiaPaca-2 cells. As to the kind of experiment: Thymidine incorporation. In kind it is cell-based, human. The settings on record: MiaPaca-2, AP1063 as control, Figure 3D. The method in brief: as §1
The target of experiment [4] is T2, Endoglin C-terminal peptide AP1013 (N-myristoyl-PCSTSSMA) (Homo sapiens).
T2 chain: Myristoyl-PCSTSSMA
As to the kind of experiment: SPR.

Turning to `CCCCCCCCCCCCCC(=O)N1CCC[C@H]1C(=O)N[C@@H](CS)C(=O)N[C@@H](CO)C(=O)N[C@H](C(=O)N[C@@H](CO)C(=O)N[C@@H](CO)C(=O)N[C@@H](CCSC)C(=O)N[C@@H](C)C(=O)O)[C@@H](C)O` [AP1013, Myristoyl-PCSTSSMA] (Myristoyl-PCSTSSMA-OH), the Kd on recombinant GIPC PDZ is 7.1 ± 2.8 µM.
On to Ac-PCSTSSMA [AP1030], for which the “anti-proliferative activity, screening of lipidated peptides” value (shortened to “anti-proliferative activity, screening”) in the experiment on ASPC-1 cells was “ineffective”.
As to Palmitoyl-PCSTSSMA [AP1032], in the experiment on Smad-1/5 phosphorylation, the Smad-1/5 phosphorylation result is recorded as “clearly inhibits”; the “expressions of Smad1 and Smad 2” value is recorded as “also inhibited”. In experiment [1], the “microvessel density (MVD)” value was “significant decrease in MVD” and the necrotic area result is “increased necrotic area”. Moreover, the inhibition of proliferation entry in the experiment with ASPC-1 cells (ASPC-1, AP1063 as control, Figure 3C) is reported as “inhibited proliferation”. The “anti-proliferative activity, screening” value in the experiment on ASPC-1 cells was “highest anti-proliferative activity”. For the same molecule, the Id-1 expression result in experiment [2] (ASPC-1 and MiaPaca-2, 100 μmol/L peptide) is “inhibited Id-1 expression”. In experiment [2] (Western blot, 100 μmol/L peptide), the E-cadherin expression entry is recorded as “did not significantly increase”. The “inhibition of endoglin-GIPC interaction” value in experiment [3] is “effectively inhibited endoglin-GIPC interaction”. Besides, the inhibition of proliferation entry in the experiment with MiaPaca-2 cells is reported as “inhibited proliferation”.
With Palmitoyl-SMTSCAPS [AP1063], the “inhibition of endoglin-GIPC interaction” value in experiment [3] is on record as “could not”.
Turning to “myristoyl-PCSTSS[K(εN-benzoyl)]A [AP1035]”, the “anti-proliferative activity, screening” value with ASPC-1 cells was “not superior to the corresponding non-modified AP1013”.
Same read-out and setting: the entry for “myristoyl-PCST[K(εN-benzoyl)]SMA [AP1036]” is “not superior to the corresponding non-modified AP1013”.

B1: GIPC PDZ domain PDZ (protein)
chain: EVEVFKSEDALGLTITDNGAGYAFIKRIKEGSVIDHIHLISVGDMIEAINGQSLLGCRHYEVARLLKELPRGRTFTLKLTE
Consider B1, for which the Kd in experiment [4] was 7.1 µM.
